# Assays:
# Mycobacterium kansasii [1] = experiment: Antimycobacterial activity against Mycobacterium kansasii 6509/96 after 7 days; format: functional; settings: 6509/96, 168 h
# Summary of the method: (§1)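 Šula's semisynthetic medium micromethod at 37 °C, read after 7, 14 and 21 days. The 1.0 McFarland suspension was diluted 10^-4. MIC determined. 6509/96 is a clinical isolate.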
# HepG2 = experiment: Cytotoxicity against human HepG2 cells after 24 hrs […]; format: cell-based; settings: HepG2, 24 h
# [2] = test system: Mycobacterium tuberculosis; experiment: Antimycobacterial activity against Mycobacterium tuberculosis H37Rv 331/88 after 21 days; format: functional; settings: H37Rv 331/88, 504 h
# Mycobacterium kansasii [3] = experiment: Antimycobacterial activity against Mycobacterium kansasii 6509/96 after 21 days; format: functional; settings: 6509/96, 504 h; summary of the method: as §1
# [4] = test system: Mycobacterium tuberculosis; experiment: Antimycobacterial activity against Mycobacterium tuberculosis H37Rv 331/88 after 14 days; format: functional; settings: H37Rv 331/88, 336 h
# Mycobacterium avium [5] = experiment: Antimycobacterial activity against Mycobacterium avium 330/80 after 14 days; format: functional; settings: 330/80, 336 h
# Mycobacterium kansasii [6] = experiment: Antimycobacterial activity against Mycobacterium kansasii 235/80 after 7 days; format: functional; settings: 235/80, 168 h; summary of the method: as §1
# Mycobacterium kansasii [7] = experiment: Antimycobacterial activity against Mycobacterium kansasii 235/80 after 14 days; format: functional; settings: 235/80, 336 h; summary of the method: as §1
# Mycobacterium avium [8] = experiment: Antimycobacterial activity against Mycobacterium avium 330/80 after 21 days; format: functional; settings: 330/80, 504 h
# [9] = Selectivity index, ratio of CI50 for human HepG2 cells to MIC100 for Mycobacterium tuberculosis H37Rv 331/88
# Mycobacterium kansasii [10] = experiment: Antimycobacterial activity against Mycobacterium kansasii 235/80 after 21 days; format: functional; settings: 235/80, 504 h; summary of the method: as §1
# Mycobacterium kansasii [11] = experiment: Antimycobacterial activity against Mycobacterium kansasii 6509/96 after 14 days; format: functional; settings: 6509/96, 336 h; summary of the method: as §1
# Aspergillus fumigatus [12] = experiment: Antifungal activity against Aspergillus fumigatus 231 after 48 hrs by microdilution broth method; format: functional; settings: Aspergillus fumigatus, 231, 48 h
# Summary of the method: (§2)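 CLSI M27-A3 broth microdilution in RPMI 1640 with glutamine, buffered to pH 7.0 with MOPS; DMSO diluent. Yeast inoculum 5 × 10^3 ± 0.2 CFU/mL. Moulds grown on Sabouraud agar 3–10 days before spore harvest, final inoculum 0.5-5 × 10^4 CFU/mL, checked in a Bürker chamber. Incubated dark, humid, 35 °C, read at 24 and 48 h visually and at 540 nm. MIC taken as ≥80% (yeasts) or ≥50% (filamentous) growth reduction versus control.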
# Staphylococcus aureus [13] = experiment: Antibacterial activity against methicillin-resistant Staphylococcus aureus H 5996/08 after 24 hrs by microdilution broth method; format: functional; settings: H 5996/08, 24 h
# Klebsiella pneumoniae [14] = experiment: Antibacterial activity against ESBL-positive Klebsiella pneumoniae J 14368/08 after 24 hrs by microdilution broth method; format: functional; settings: J 14368/08, 24 h
# Summary of the method: (§3)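 Mueller-Hinton broth microdilution (modified M07-A07), pH 7.4 (±0.2). Compounds dissolved in DMSO, tested at final 500 to 0.49 µmol/L. Inoculum in sterile water matched to 0.5 McFarland. Incubated in the dark, humid atmosphere, 35 °C, read at 24 and 48 h visually and at 540 nm. MIC taken as ≥95% growth reduction (IC95) versus control.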
# Lichtheimia corymbifera [15] = experiment: Antifungal activity against Absidia corymbifera 272 after 24 hrs by microdilution broth method; format: functional; settings: Lichtheimia corymbifera, 272, 24 h; summary of the method: as §2
# Trichosporon asahii [16] = experiment: Antifungal activity against Trichosporon asahii 1188 after 24 hrs by microdilution broth method; format: functional; settings: Trichosporon asahii, 1188, 24 h; summary of the method: as §2
# Staphylococcus aureus [17] = experiment: Antibacterial activity against Staphylococcus aureus CCM 4516/08 after 24 hrs by microdilution broth method; format: functional; settings: CCM 4516/08, 24 h
# Pseudomonas aeruginosa [18] = experiment: Antibacterial activity against Pseudomonas aeruginosa CCM 1961 after 24 hrs by microdilution broth method; format: functional; settings: CCM 1961, 24 h; summary of the method: as §3
# Klebsiella pneumoniae [19] = experiment: Antibacterial activity against Klebsiella pneumoniae D 11750/08 after 48 hrs by microdilution broth method; format: functional; settings: D 11750/08, 48 h; summary of the method: as §3
# Pseudomonas aeruginosa [20] = experiment: Antibacterial activity against Pseudomonas aeruginosa CCM 1961 after 48 hrs by microdilution broth method; format: functional; settings: CCM 1961, 48 h; summary of the method: as §3
# Candida tropicalis [21] = experiment: Antifungal activity against Candida tropicalis 156 after 48 hrs by microdilution broth method; format: functional; settings: Candida tropicalis, 156, 48 h; summary of the method: as §2
# Enterococcus sp. [22] = experiment: Antibacterial activity against Enterococcus sp. J 14365/08 after 48 hrs by microdilution broth method; format: functional; settings: J 14365/08, 48 h; summary of the method: as §3
# Candida albicans [23] = experiment: Antifungal activity against Candida albicans ATCC 44859 after 48 hrs by microdilution broth method; format: functional; settings: ATCC 44859, 48 h; summary of the method: as §2
# Pichia kudriavzevii [24] = experiment: Antifungal activity against Candida krusei E28 after 48 hrs by microdilution broth method; format: functional; settings: E28, 48 h; summary of the method: as §2
# [25] = test system: Trichophyton mentagrophytes; experiment: Antifungal activity against Trichophyton mentagrophytes 445 after 48 hrs by microdilution broth method; format: functional; settings: Trichophyton mentagrophytes, 445, 48 h
# Staphylococcus aureus [26] = experiment: Antibacterial activity against Staphylococcus aureus CCM 4516/08 after 48 hrs by microdilution broth method; format: functional; settings: CCM 4516/08, 48 h
# Candida tropicalis [27] = experiment: Antifungal activity against Candida tropicalis 156 after 24 hrs by microdilution broth method; format: functional; settings: Candida tropicalis, 156, 24 h; summary of the method: as §2
# Lichtheimia corymbifera [28] = experiment: Antifungal activity against Absidia corymbifera 272 after 48 hrs by microdilution broth method; format: functional; settings: Lichtheimia corymbifera, 272, 48 h; summary of the method: as §2
# Klebsiella pneumoniae [29] = experiment: Antibacterial activity against ESBL-positive Klebsiella pneumoniae J 14368/08 after 48 hrs by microdilution broth method; format: functional; settings: J 14368/08, 48 h; summary of the method: as §3
# Nakaseomyces glabratus [30] = experiment: Antifungal activity against Candida glabrata 20/I after 48 hrs by microdilution broth method; format: functional; summary of the method: as §2
# Escherichia coli [31] = experiment: Antibacterial activity against Escherichia coli CCM4517 after 48 hrs by microdilution broth method; format: functional; settings: CCM4517, 48 h; summary of the method: as §3
# Aspergillus fumigatus [32] = experiment: Antifungal activity against Aspergillus fumigatus 231 after 24 hrs by microdilution broth method; format: functional; settings: Aspergillus fumigatus, 231, 24 h; summary of the method: as §2
# Nakaseomyces glabratus [33] = experiment: Antifungal activity against Candida glabrata 20/I after 24 hrs by microdilution broth method; format: functional; summary of the method: as §2
# Escherichia coli [34] = experiment: Antibacterial activity against Escherichia coli CCM4517 after 24 hrs by microdilution broth method; format: functional; settings: CCM4517, 24 h; summary of the method: as §3
# [35] = test system: Staphylococcus epidermidis; experiment: Antibacterial activity against Staphylococcus epidermidis H 6966/08 after 48 hrs by microdilution broth method; format: functional; settings: H 6966/08, 48 h; summary of the method: as §3
# [36] = test system: Trichophyton mentagrophytes; experiment: Antifungal activity against Trichophyton mentagrophytes 445 after 24 hrs by microdilution broth method; format: functional; settings: Trichophyton mentagrophytes, 445, 24 h
# Enterococcus sp. [37] = experiment: Antibacterial activity against Enterococcus sp. J 14365/08 after 24 hrs by microdilution broth method; format: functional; settings: J 14365/08, 24 h; summary of the method: as §3
# Trichosporon asahii [38] = experiment: Antifungal activity against Trichosporon asahii 1188 after 48 hrs by microdilution broth method; format: functional; settings: Trichosporon asahii, 1188, 48 h; summary of the method: as §2
# Pichia kudriavzevii [39] = experiment: Antifungal activity against Candida krusei E28 after 24 hrs by microdilution broth method; format: functional; settings: E28, 24 h; summary of the method: as §2
# Klebsiella pneumoniae [40] = experiment: Antibacterial activity against Klebsiella pneumoniae D 11750/08 after 24 hrs by microdilution broth method; format: functional; settings: D 11750/08, 24 h; summary of the method: as §3
# Candida albicans [41] = experiment: Antifungal activity against Candida albicans ATCC 44859 after 24 hrs by microdilution broth method; format: functional; settings: ATCC 44859, 24 h; summary of the method: as §2
# [42] = test system: Staphylococcus epidermidis; experiment: Antibacterial activity against Staphylococcus epidermidis H 6966/08 after 24 hrs by microdilution broth method; format: functional; settings: H 6966/08, 24 h; summary of the method: as §3
# Staphylococcus aureus [43] = experiment: Antibacterial activity against methicillin-resistant Staphylococcus aureus H 5996/08 after 48 hrs by microdilution broth method; format: functional; settings: H 5996/08, 48 h
smiles,measurement,setting,value
O=C(Nc1cc(C(F)(F)F)cc(C(F)(F)F)c1)c1cccc([N+](=O)[O-])c1O,MIC,Mycobacterium kansasii [1],32 µM
same,IC50,HepG2,7.4 µM
same,MIC,[2],8 µM
same,MIC,Mycobacterium kansasii [3],32 µM
same,MIC,[4],8 µM
same,MIC,Mycobacterium avium [5],125 µM
same,MIC,Mycobacterium kansasii [6],16 µM
same,MIC,Mycobacterium kansasii [7],32 µM
same,MIC,Mycobacterium avium [8],125 µM
same,Selectivity Index,[9],0.925
same,MIC,Mycobacterium kansasii [10],32 µM
same,MIC,Mycobacterium kansasii [11],32 µM
O=C(Nc1cccc(C(F)(F)F)c1)c1cc([N+](=O)[O-])ccc1O,MIC,Mycobacterium kansasii [1],32 µM
same,MIC,Aspergillus fumigatus [12],500 µM
same,MIC,Staphylococcus aureus [13],31.2 µM
same,IC50,HepG2,7.4 µM
same,MIC,Klebsiella pneumoniae [14],> 500 µM
same,MIC,Lichtheimia corymbifera [15],500 µM
same,MIC,[2],16 µM
same,MIC,Mycobacterium kansasii [3],62.5 µM
same,MIC,[4],8 µM
same,MIC,Trichosporon asahii [16],500 µM
same,MIC,Staphylococcus aureus [17],31.2 µM
same,MIC,Pseudomonas aeruginosa [18],> 500 µM
same,MIC,Klebsiella pneumoniae [19],> 500 µM
same,MIC,Mycobacterium avium [5],125 µM
same,MIC,Pseudomonas aeruginosa [20],> 500 µM
same,MIC,Candida tropicalis [21],> 500 µM
same,MIC,Enterococcus sp. [22],> 500 µM
same,MIC,Candida albicans [23],> 500 µM
same,MIC,Pichia kudriavzevii [24],> 500 µM
same,MIC,[25],500 µM
same,MIC,Staphylococcus aureus [26],31.2 µM
same,MIC,Mycobacterium kansasii [6],16 µM
same,MIC,Candida tropicalis [27],> 500 µM
same,MIC,Lichtheimia corymbifera [28],500 µM
same,MIC,Klebsiella pneumoniae [29],> 500 µM
same,MIC,Nakaseomyces glabratus [30],> 500 µM
same,MIC,Escherichia coli [31],> 500 µM
same,MIC,Aspergillus fumigatus [32],500 µM
same,MIC,Nakaseomyces glabratus [33],> 500 µM
same,MIC,Mycobacterium kansasii [7],32 µM
same,MIC,Escherichia coli [34],> 500 µM
same,MIC,[35],31.2 µM
same,MIC,Mycobacterium avium [8],125 µM
same,MIC,[36],500 µM
same,MIC,Enterococcus sp. [37],> 500 µM
same,Selectivity Index,[9],0.463
same,MIC,Trichosporon asahii [38],500 µM
same,MIC,Pichia kudriavzevii [39],> 500 µM
same,MIC,Klebsiella pneumoniae [40],> 500 µM
same,MIC,Mycobacterium kansasii [10],62.5 µM
same,MIC,Mycobacterium kansasii [11],62.5 µM
same,MIC,Candida albicans [41],> 500 µM
same,MIC,[42],31.2 µM
same,MIC,Staphylococcus aureus [43],31.2 µM
